Data as given in ChEMBL document CHEMBL1129688, “ATP-citrate lyase as a target for hypolipidemic intervention. Design and synthesis of 2-substituted butanedioic acids as novel, potent inhibitors of the enzyme” (J Med Chem, 1996).

How the values were obtained:
ATP-citrate synthase [1] = biological target: T1, ATP-citrate synthase (Rattus norvegicus, UniProt P16638); assay: Inhibitory activity against rat ATP-citrate lyase activity by the […] dehydrogenase catalyzed reduction of oxaloacetate by NADH.
T1 sequence (P16638 whole entry): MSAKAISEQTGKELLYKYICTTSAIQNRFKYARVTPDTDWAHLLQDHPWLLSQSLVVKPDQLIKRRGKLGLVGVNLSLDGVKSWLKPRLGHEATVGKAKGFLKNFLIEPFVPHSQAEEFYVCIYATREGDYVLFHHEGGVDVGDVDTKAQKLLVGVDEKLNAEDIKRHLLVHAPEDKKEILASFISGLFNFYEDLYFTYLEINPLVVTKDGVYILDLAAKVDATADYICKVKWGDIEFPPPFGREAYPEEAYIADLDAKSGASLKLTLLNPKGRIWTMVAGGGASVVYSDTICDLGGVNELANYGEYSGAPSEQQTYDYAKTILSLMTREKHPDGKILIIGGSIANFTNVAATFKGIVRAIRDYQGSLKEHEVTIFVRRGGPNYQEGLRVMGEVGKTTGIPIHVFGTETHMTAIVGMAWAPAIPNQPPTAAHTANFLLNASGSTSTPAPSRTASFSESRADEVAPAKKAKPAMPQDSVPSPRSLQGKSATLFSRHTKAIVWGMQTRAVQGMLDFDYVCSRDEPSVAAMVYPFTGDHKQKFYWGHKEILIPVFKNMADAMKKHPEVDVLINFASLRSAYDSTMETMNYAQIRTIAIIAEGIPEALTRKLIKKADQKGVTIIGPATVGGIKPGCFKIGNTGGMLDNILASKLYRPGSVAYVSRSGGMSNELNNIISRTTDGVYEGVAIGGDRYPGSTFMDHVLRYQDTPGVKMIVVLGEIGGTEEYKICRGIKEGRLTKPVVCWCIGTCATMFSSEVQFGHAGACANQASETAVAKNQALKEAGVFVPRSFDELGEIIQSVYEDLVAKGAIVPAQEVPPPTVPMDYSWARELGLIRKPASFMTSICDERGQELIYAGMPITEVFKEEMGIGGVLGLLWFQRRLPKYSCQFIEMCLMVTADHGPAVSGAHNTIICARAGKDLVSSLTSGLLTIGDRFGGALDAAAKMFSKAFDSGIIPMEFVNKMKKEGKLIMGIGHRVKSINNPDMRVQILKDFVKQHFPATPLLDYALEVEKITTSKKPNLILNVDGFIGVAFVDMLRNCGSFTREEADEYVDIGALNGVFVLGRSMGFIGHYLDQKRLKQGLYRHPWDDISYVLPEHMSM
In short: (§1)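 Purified rat ACL or recombinant human ACL was assayed by coupling oxaloacetate formation to malate dehydrogenase reduction with NADH. Buffer: Tris 100 mM pH 8.0, MgCl2 10 mM, KCl 10 mM, DTT 10 mM, plus ATP and NADH. CoA was 200 μM, and citrate was added to 100 μM (its Km) to start the reaction. A340 decrease was followed over 20 min. Ki came from fitting v = Vmax/(2 + [I]/Ki), assuming citrate-competitive inhibition.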

[2] = biological target: T2, ATP-citrate synthase (Homo sapiens) (UniProt P53396); assay: (§2) Inhibitory activity against human recombinant ATP-Citrate Lyase activity was measured by the […] dehydrogenase catalyzed reduction of oxaloacetate by NADH; conditions: concentration not given here; in short: as §1
T2 sequence (whole entry): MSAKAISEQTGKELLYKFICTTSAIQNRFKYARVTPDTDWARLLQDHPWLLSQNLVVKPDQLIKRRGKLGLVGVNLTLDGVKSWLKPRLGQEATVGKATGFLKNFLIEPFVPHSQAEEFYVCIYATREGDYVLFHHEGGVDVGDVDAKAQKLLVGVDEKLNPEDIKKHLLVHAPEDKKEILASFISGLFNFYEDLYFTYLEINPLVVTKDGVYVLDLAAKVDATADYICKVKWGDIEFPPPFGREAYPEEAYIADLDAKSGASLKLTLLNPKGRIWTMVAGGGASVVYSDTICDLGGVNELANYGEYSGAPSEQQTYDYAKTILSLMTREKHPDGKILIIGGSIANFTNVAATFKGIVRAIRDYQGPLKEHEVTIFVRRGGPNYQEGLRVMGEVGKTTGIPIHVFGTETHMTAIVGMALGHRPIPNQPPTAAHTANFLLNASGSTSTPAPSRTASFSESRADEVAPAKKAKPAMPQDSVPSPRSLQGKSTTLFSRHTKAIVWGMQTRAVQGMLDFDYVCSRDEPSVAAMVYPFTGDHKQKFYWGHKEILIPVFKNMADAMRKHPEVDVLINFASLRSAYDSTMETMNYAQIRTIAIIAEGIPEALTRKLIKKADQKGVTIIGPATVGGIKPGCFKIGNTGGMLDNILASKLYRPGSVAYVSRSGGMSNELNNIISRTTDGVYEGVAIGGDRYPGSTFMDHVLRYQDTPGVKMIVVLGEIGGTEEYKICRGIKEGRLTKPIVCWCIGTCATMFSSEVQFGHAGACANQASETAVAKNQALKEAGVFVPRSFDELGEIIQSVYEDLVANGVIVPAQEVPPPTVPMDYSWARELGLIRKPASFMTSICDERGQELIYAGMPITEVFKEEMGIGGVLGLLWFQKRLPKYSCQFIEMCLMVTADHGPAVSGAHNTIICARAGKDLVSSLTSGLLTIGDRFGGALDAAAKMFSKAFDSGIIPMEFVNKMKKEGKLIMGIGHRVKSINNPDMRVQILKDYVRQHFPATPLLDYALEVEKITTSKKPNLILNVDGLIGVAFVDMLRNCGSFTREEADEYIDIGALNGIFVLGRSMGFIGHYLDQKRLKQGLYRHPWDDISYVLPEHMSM

HepG2 [3] = assay: Percent control of ATP levels in human hepatoma cell line HepG2 at 1000 uM concentration; assay type: functional
In short: (§3)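 Serum-starved HepG2 cells (grown to 80–90% confluence in DMEM/10% FCS, then overnight without serum) were exposed to vehicle or compound at the stated final concentration for 2.5 h. Cellular ATP was then measured as a toxicity check and expressed as % of vehicle control.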

HepG2 [4] = assay: Percent control of ATP levels in human hepatoma cell line HepG2 at 10 uM concentration; assay type: functional; in short: as §3
HepG2 [5] = assay: Percent reduction of cholesterol synthesis in human hepatoma cell line HepG2 at 1000 uM concentration; assay type: functional
In short: (§4)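 HepG2 cells were grown in DMEM with Hepes, bicarbonate, glutamine and 10% FCS to 80–90% confluence, then kept overnight serum-free. Vehicle or compound was added at the stated final concentration for 2.5 h. ³H2O (71 μCi/mmol) was present for the final 90 min. Synthesis rates came from ³H incorporated into cellular cholesterol or fatty acids, relative to vehicle control.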

HepG2 [6] = assay: Percent reduction of cholesterol synthesis in human hepatoma cell line HepG2 at 10 uM concentration; assay type: functional; set-up: scale not given: the % may be the effect or the level left; in short: as §4
HepG2 [7] = assay: Percent reduction of fatty acid synthesis in human hepatoma cell line HepG2 at 1000 uM concentration; assay type: functional; in short: as §4
HepG2 [8] = assay: Percent reduction of fatty acid synthesis in human hepatoma cell line HepG2 at 10 uM concentration; assay type: functional; set-up: scale not given: the % may be the effect or the level left; in short: as §4
ATP-citrate synthase [9] = biological target: T1, ATP-citrate synthase; assay: Inhibition of recombinant ATP-Citrate Lyase activity as […] dehydrogenase catalyzed reduction of oxaloacetate by NADH; conditions: in the assay text read “purified rat ATP-Citrate Lyase” for “recombinant ATP-Citrate Lyase”; in short: as §1
ATP-citrate synthase [10] = biological target: T3, ATP-citrate synthase (Homo sapiens, UniProt P53396); assay: as §2; in short: as §1
T3 sequence (P53396 whole entry): T2 sequence (whole entry)

HepG2 [11] = assay: Percent control of ATP levels in human hepatoma cell line HepG2 at 30 uM concentration; assay type: functional; in short: as §3

Compound | Ki (ATP-citrate synthase [1]) [µM] | other results
O=C(O)CC(O)(CSCCCCCc1ccccc1-c1ccccc1)C(=O)O (stereo unspecified) | 21 | 
O=C(O)CC(O)(CSCc1ccc(Cl)cc1Cl)C(=O)O (stereo unspecified) | 410 | 
O=C(O)CC(O)(CSCCCCCNc1ccc(Cl)cc1Cl)C(=O)O (stereo unspecified) | 12 | 
O=C(O)CC(O)(CSCCCCCCc1ccncc1)C(=O)O (stereo unspecified) |  | inhibition [2]: 20%
O=C(O)CC(O)CSCCCCCCc1ccc(Cl)cc1Cl (stereo unspecified) | 88 | 
CN(CCCCSCC(O)(CC(=O)O)C(=O)O)S(=O)(=O)c1ccc(Cl)cc1Cl (stereo unspecified) | 178 | 
O=C(O)CC(O)(CC(=O)CCCCCCc1ccc(Cl)cc1Cl)C(=O)O (stereo unspecified) | 1.2 | Control (HepG2 [3]): 107%; Control (HepG2 [4]): 102%; Cholesterol synthesis (% of vehicle control) (HepG2 [5]): 102%; Control (HepG2 [6]): 108%; Fatty acid synthesis (% of vehicle control) (HepG2 [7]): 102%; Control (HepG2 [8]): 98%
O=C(O)CC(O)(CCCCCCCc1ccc(Cl)cc1Cl)C(=O)O (stereo unspecified) | 10.5 | 
Cc1ccc(CCCCCCSCC(O)(CC(=O)O)C(=O)O)c(C)c1 (stereo unspecified) |  | Ki (ATP-citrate synthase [9]): 160 µM
O=C(O)CC(O)(CSCCCCCCc1ccc(Cl)cc1)C(=O)O (stereo unspecified) | 71 | 
O=C(O)CC(O)(CCSCCCCCc1ccc(Cl)cc1Cl)C(=O)O (stereo unspecified) | 2.9 | 
O=C(O)CC(O)(CSCCCCCCc1c(Cl)cncc1Cl)C(=O)O (stereo unspecified) |  | Ki (ATP-citrate synthase [10]): 121 µM
O=C(O)CC(O)(CSCCCC/C=C/c1ccc(Cl)cc1Cl)C(=O)O (stereo unspecified) | 33 | 
O=C(O)CC(O)(CSCCCCCCc1cccc2ccccc12)C(=O)O (stereo unspecified) |  | Ki (ATP-citrate synthase [9]): 63 µM
O=C(O)CC(O)(CSCCCCCCc1ccc(F)cc1F)C(=O)O (stereo unspecified) |  | Ki (ATP-citrate synthase [9]): 270 µM
O=C(O)CC(O)(CSCCCCNS(=O)(=O)c1ccc(Cl)cc1Cl)C(=O)O (stereo unspecified) | 175 | 
O=C(O)CC(O)(CSCCCCCCc1ccc(F)cc1)C(=O)O (stereo unspecified) | 120 | 
O=C(O)CC(O)(CSCCCCCc1ccccc1)C(=O)O (stereo unspecified) | 490 | 
O=C(O)CC(O)(CSCCCCCc1ccc(-c2ccccc2)cc1)C(=O)O (stereo unspecified) | 226 | 
O=C(O)CC(O)(CSCCCCCOc1ccc(Cl)cc1Cl)C(=O)O (stereo unspecified) | 67 | 
O=C(O)CC(O)(CSCCCCCCc1ccccc1-c1ccccc1)C(=O)O (stereo unspecified) | 18 | 
COC(=O)CC(CSCCCCCCc1ccc(Cl)cc1Cl)C(=O)OC (stereo unspecified) |  | Control (HepG2 [4]): 96%; Control (HepG2 [11]): 91%; Control (HepG2 [6]): 78%; Control (HepG2 [8]): 105%
NS(=O)(=O)c1ccc(CCCCCCSCC(O)(CC(=O)O)C(=O)O)cc1 (stereo unspecified) | 500 | 
O=C(O)CC(O)(CSCCCCCCc1ccc(Cl)c(Cl)c1)C(=O)O (stereo unspecified) | 110 | 
O=C(O)CC(O)(CSCCCCCCc1ccc(Br)cc1)C(=O)O (stereo unspecified) | 31 | 
O=C(O)CC(O)(CSCCCCCCc1ccc2ccccc2c1)C(=O)O (stereo unspecified) |  | Ki (ATP-citrate synthase [9]): 93 µM
O=C(O)CC(O)(CSCCCCCCc1ccc(C(=O)O)cc1)C(=O)O (stereo unspecified) | 420 | 
